This is a sample that favours compounds with a hit; in the whole collection about 3.1% have one here.
KCNK3 block: human KCNK3 channel inhibitors, primary screen, CHO cells, FluxOR thallium flux, B-score; Potassium channel subfamily K member 3 (Homo sapiens), O14649; FluxOR fluorescence; hits give low values; B-score at 10 µM; 340,000 tested, 0.84% active; AID 602410, 2012;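 active = B-score under library mean minus 4 SD, starting fluorescence ratio at most library mean plus 5 SD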;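 also: more negative B-score means stronger inhibition of thallium flux through KCNK3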
KCNK9 inh: KCNK9 potassium channel inhibitors, primary screen, HEK293 cells, thallium flux; 310,000 tested, 1.2% active; B-score at 10 µM; AID 488922, 2010; FluxOR thallium flux fluorescence; hits give low values;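 active = ratio B-score over 3 SD below the library mean, with starting fluorescence within 5 SD of its mean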;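 also: negative B-score means less thallium flux so channel inhibition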
KCNQ1 inh: inhibitors of human KCNQ1 channel, primary screen, cell-based, thallium flux, high-throughput | Potassium voltage-gated channel subfamily KQT member 1 (Homo sapiens), P51787 | CHO-K1 KCNQ1, FluxOR thallium flux fluorescence; hits give high values | B-score at 10 µM | 310,000 tested, 1.3% active | AID 2642, 2010;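 active = compounds whose thallium flux B-score, printed positive for inhibition, exceeds three library SD while starting fluorescence stays within three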;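 also: channel opened by potassium depolarization with thallium stimulus after 20 min compound exposure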
hERG rescue: hERG rescue from dofetilide block, primary screen, cell-based, CHO-hERG, FluxOR thallium flux, dofetilide IC70; Voltage-gated inwardly rectifying potassium channel KCNH2 (Homo sapiens), Q12809; 310,000 tested, 0.51% active; dofetilide IC70 present; activation (rescue from dofetilide block), less the hit threshold, % at 10 µM; AID 1511, 2009;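 active = activation above the mean of controls blocked by dofetilide plus 5 SD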;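 also: thallium influx through hERG after potassium depolarization seen as dye fluorescence rise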
KCNQ1 act: potentiators or activators of KCNQ1 channel, primary screen, cell-based, thallium flux, high-throughput; Potassium voltage-gated channel subfamily KQT member 1 (Homo sapiens), P51787; CHO-K1 KCNQ1, thallium flux FluxOR fluorescence; hits give high values; B-score at 10 µM; 310,000 tested, 0.35% active; AID 2648, 2010;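 active = fluorescence ratio B-score, a plate-corrected score, at least three library SD, with initial intensity B-score within 5 SD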
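Material: CHO-K1 cells stably expressing KCNQ1. Medium: assay buffer for compound exposure, DMSO matched across wells. Reagent: K+/Tl+ depolarizing stimulus. Compound dosing: single-concentration screen. Times: 37 °C overnight plating, 90-min dark dye load, 20-min compound pretreatment. Technique: FluxOR Tl+ flux fluorescence.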
KCNK9 inh conf: KCNK9 potassium channel inhibitors, confirmation, HEK293 cells, thallium flux, duplicate | FluxOR thallium flux fluorescence | 4,900 tested, 43% active | inhibition, % at 10 µM | shares compounds with KCNK9 inh | AID 492992, 2010;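 active = thallium signal inhibited by more than 5 SD of the compound-free buffer control wells, on both duplicate plates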;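 also: 0% = assay buffer control wells without compound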
Kir21 sel: mouse Kir2.1 channel inhibition, confirmation, selectivity assay for KCNK9 modulator project, cell-based, HEK293, thallium flux | shares compounds with KCNK9 inh | Kir2.1 cells, FluxOR thallium flux fluorescence | inhibition, % at 10 µM | 4,900 tested, 4% active | AID 492993, 2010;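 active = thallium signal drop more than 5 SD beyond the mean of the no-compound control wells, seen in both duplicate plates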;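 also: signal is fluorescence rise after thallium addition divided by baseline fluorescence; plate controls were assay buffer only for no effect and full block by chlorpromazine control for full effect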
Target sequence (P35561 whole entry, looked up): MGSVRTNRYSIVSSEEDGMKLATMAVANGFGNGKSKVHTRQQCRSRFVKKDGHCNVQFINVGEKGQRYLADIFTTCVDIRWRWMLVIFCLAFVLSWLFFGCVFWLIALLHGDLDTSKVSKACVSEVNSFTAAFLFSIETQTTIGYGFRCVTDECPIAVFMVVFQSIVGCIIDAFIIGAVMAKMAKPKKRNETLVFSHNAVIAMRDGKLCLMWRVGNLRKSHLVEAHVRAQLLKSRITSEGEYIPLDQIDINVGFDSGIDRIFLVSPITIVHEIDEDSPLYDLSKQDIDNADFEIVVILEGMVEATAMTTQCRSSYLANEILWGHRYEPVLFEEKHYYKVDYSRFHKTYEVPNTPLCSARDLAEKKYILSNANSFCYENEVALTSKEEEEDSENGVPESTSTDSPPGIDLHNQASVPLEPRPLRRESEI
HEK293 Tl ctr: thallium flux in non-induced HEK293 cells, confirmation, counter-screen for KCNK9 inhibitor project, cell-based, second counter screen, non-induced KCNK9-HEK293 | inhibition, % at 10 µM | shares compounds with KCNK9 inh | 4,900 tested, 40% active | AID 492997, 2010 | FluxOR thallium flux;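 active = thallium signal drop beyond 5 SD of the untreated control mean, on both duplicate plates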;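 also: plate controls were buffer only IC0 wells for no effect and SID17386958 at its maximal inhibitory level for full effect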
An asterisk follows results filed as active; i = inactive; · = no result given.

SMILES	KCNK3 block	KCNK9 inh	KCNQ1 inh	hERG rescue	KCNQ1 act	KCNK9 inh conf	Kir21 sel	HEK293 Tl ctr
CN1c2ccccc2-c2nc3ccccc3n2C1c1ccncc1 (configuration not stated)	i	i	i	-7	i	·	·	·
Cc1nnc(SCc2cc(=O)oc3ccc4ccccc4c23)n1Cc1ccccc1	i	i	i	-10	i	·	·	·
O=C(N/N=C/c1ccc(-c2cccc(C(F)(F)F)c2)o1)c1cccc(F)c1	i	-9.9*	i	-19	i	i	i	i
Cc1ccc(Cl)c(OCCCN(C)Cc2ccccc2)c1	i	i	i	-15	i	i	i	i
Cc1ccc(C(=O)OCC(=O)N(Cc2ccccc2)C(C)C)cc1C	i	·	·	·	·	·	·	·
CCOP(=O)(OCC)c1nc(-c2cccc3ccccc23)oc1NCCc1ccc(OC)cc1	i	i	i	-12	i	i	i	28%*
O=C(NCCCN1CCOCC1)c1sc2cc([N+](=O)[O-])ccc2c1Cl	i	i	i	4	i	i	i	i
Cc1nc(-c2cccc(S(=O)(=O)N3CCCCCC3)c2)cs1	i	i	i	-6	i	i	i	i
CCOc1ccc(Br)cc1S(=O)(=O)Nc1ccccc1N1CCOCC1	i	-10*	i	-11	i	i	i	i
COC(=O)c1ccc2[nH]ccc2c1	i	i	i	-7	i	·	·	·
O=c1[nH]cnc2c1c(-c1ccccc1)cn2-c1cccc(Cl)c1	i	-13*	i	-4	i	52%*	i	i
Cc1ccc(C)c(C2=CSC3=NS(=O)(=O)CCN23)c1	i	i	i	-17	i	·	·	·
N#Cc1c(SCc2ccc(Cl)cc2)sc(C(=O)c2ccccc2)c1N	i	-11*	i	-6	i	26%*	i	34%*
Cc1ccc(C)c(N=C2CCCN2Cc2ccccc2)c1C#N	i	-8.9*	i	-13	i	i	i	36%*
CSc1cccc(NC(=S)N2CCC(c3ccccc3)C2)c1 (configuration not stated)	i	i	i	-7	i	i	i	i
CCOC(=O)c1nn(-c2ccccc2F)c(-c2ccccc2)c1C(=O)c1ccccc1	i	-11*	i	-7	i	56%*	i	i
Cc1cccc(Oc2nc(CN3CCOCC3)nc3sc4c(c23)CCCC4)c1	i	i	i	-16	i	i	i	i
COc1cccc(C2CNC3(CCCC(C)C3)c3[nH]c4ccccc4c32)c1OC (configuration not stated)	i	i	i	-5	i	·	·	·
CCN1C(=O)[C@H]2[C@@H](c3ccc(-c4ccccc4)cc3)N3CCC[C@@]3(C(=O)OC)[C@H]2C1=O	i	i	i	-14	i	·	·	·
C/C(=N\NC(=S)NCCc1ccccc1)c1cccs1	i	i	i	4	i	i	i	i
CC(c1ccco1)N(C(=O)c1cccc(Br)c1)c1ccccn1 (configuration not stated)	i	i	i	-6	i	·	·	·
COc1ccc(-c2n[nH]c3c2CN(C(=O)c2ccccc2)CC3)cc1	i	i	i	-9	i	i	i	i
Cc1cc(C(=O)N2CCCC(N3CCN(c4cccc(C(F)(F)F)c4)CC3)C2)nn1C (configuration not stated)	i	i	i	-7	i	i	i	i
CCN1CCCc2cc(CN(CCN3CCOCC3)C(=S)Nc3ccc(C)cc3)ccc21	i	i	i	-6	i	·	·	·
COC(=O)C(C)Oc1cc(OC(C)C(=O)OC)c2c(C)c(Cl)c(=O)oc2c1 (configuration not stated)	i	i	i	-10	i	i	i	i
SMILES	KCNK3 block	KCNK9 inh	KCNQ1 inh	hERG rescue	KCNQ1 act	KCNK9 inh conf	Kir21 sel	HEK293 Tl ctr
CC(C)C1C(c2ccccc2)N(C)C(c2ccccc2)CC1(O)c1ccccc1 (configuration not stated)	i	i	i	-9	i	·	·	·
O=C(O)c1cccc([N+](=O)[O-])c1C(=O)Nc1ccc2ccccc2c1	i	i	i	-4	i	·	·	·
CC1CC(C)(C)NC2(CCCC2)N1 (configuration not stated)	i	·	·	·	·	·	·	·
CC1CC(C)CN(C(=O)C(C)N2CCN(S(=O)(=O)c3cccs3)CC2)C1 (configuration not stated)	i	·	·	·	·	·	·	·
Cc1cccc(/C=C2\Sc3ccc(C(=O)N4CCC(C)CC4)cc3N(C)C2=O)c1	i	i	i	-11	i	·	·	·
COc1ccc(Cl)cc1C=CC=Nc1ccccc1O	i	·	·	·	·	·	·	·
CCc1ccccc1NC(=O)/C(C#N)=C/c1ccc(Sc2ccccc2)o1	i	-14*	i	-7	i	53%*	i	51%*
CCOC(=O)c1sc2nc(CC(=O)OC)nc(N3CCN(c4ccc(OC)cc4)CC3)c2c1C	i	i	i	-3	i	i	i	i
CCCCNC(=O)C(C#N)c1nc2ccccc2nc1N1CCN(Cc2ccc3c(c2)OCO3)CC1 (configuration not stated)	i	·	·	·	·	·	·	·
O=C(O)Cc1sc(N/N=C\c2ccncc2)nc1-c1ccccc1	i	-11*	i	-6	i	25%*	i	i
COc1ccc(C(=O)N2CCC(C(=O)NC3CC3)CC2)cc1	i	i	i	-2	i	·	·	·
COc1ccc(-n2c(CCc3ccccc3)nnc2SCC(=O)c2ccccc2)cc1	i	i	i	-2	i	i	i	i
CCOC(=O)CSc1nc(C)nc2c1sc1nc(C)c(C(C)=O)c(-c3ccc(OC)cc3)c12	i	-11*	i	-5	i	48%*	i	46%*
O=C(N/N=C/c1ccc(O)cc1O)c1ccc(CN2C(=O)c3cccc4cccc2c34)cc1	-12*	-12*	i	-12	i	37%*	i	33%*

Screening data from PubChem.
